Reference: ChEMBL document CHEMBL4610088, “Higginsianins D and E, Cytotoxic Diterpenoids Produced by Colletotrichum higginsianum” (J Nat Prod, 2020)
The source made the active and inactive calls. The calls are words filed in the database; no cut-off is given here.

Key:
HaCaT [1] = test: Cytotoxicity against human HaCaT cells at 10 uM after 24 to 72 hrs by MTT assay; type: cell-based
Method in brief: (§1)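 Cells cultured in DMEM with 10% FBS at 37 °C, 5% CO2. 2×10^4 cells seeded per well, exposed to 1 or 10 μM compound for 24, 48 and 72 h. MTT (0.5 mg/mL, phenol red-free DMEM) 3 h at 37 °C; formazan dissolved in acidic isopropanol. A570–A630 read; viability = test/control absorbance. Quadruplicate wells, three independent experiments.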

HaCaT [2] = test: Cytotoxicity against human HaCaT cells at 1 to 10 uM after 72 hrs by MTT assay; type: cell-based; method in brief: as §1
HaCaT [3] = test: Cytotoxicity against human HaCaT cells at 10 uM after 48 hrs by MTT assay relative to control; type: cell-based; method in brief: as §1
HaCaT [4] = test: Cytotoxicity against human HaCaT cells assessed as reduction in cell viability at 10 uM after 24 hrs by MTT assay relative to control; type: cell-based; method in brief: as §1
HaCaT [5] = test: Cytotoxicity against human HaCaT cells assessed as reduction in cell viability at 1 uM after 24 hrs by MTT assay relative to control; type: cell-based; method in brief: as §1
NCI-H1299 [6] = test: Cytotoxicity against human NCI-H1299 cells at 1 uM after 72 hrs by MTT assay relative to control; type: functional; method in brief: as §1
NCI-H1299 [7] = test: Cytotoxicity against human NCI-H1299 cells at 10 uM after 72 hrs by MTT assay relative to control; type: functional; method in brief: as §1
A-431 = test: Cytotoxicity against human A431 cells after 72 hrs by MTT assay; type: functional, cell-based; conditions: A-431, 72 h; method in brief: as §1

Compound	Activity (HaCaT [1])	Activity (HaCaT [2])	Activity (HaCaT [3])	Activity (HaCaT [4])	Activity (HaCaT [5])	Activity (NCI-H1299 [6])	Activity (NCI-H1299 [7])	IC50 (A-431)
C=C1CC[C@H]2[C@](C)(CCC=C(C)C)[C@H](O)CC[C@]2(C)[C@@H]1Cc1c(O)c(C)c(C)oc1=O	Toxic	–	–	–	–	–	–	–
C=C1CC[C@H]2[C@](C)(CCC=C(C)C)[C@H](O)CC[C@]2(C)[C@@H]1C[C@@]1(C(=O)OC)OC(C)=C(C)C1=O	–	Non-Toxic	Toxic	37%	40%	22%	26%	1000 nM
C=C1CC[C@H]2[C@](C)(CCC=C(C)C)[C@H](O)CC[C@]2(C)[C@@H]1C[C@]1(C(=O)OC)OC(C)=C(C)C1=O	–	Non-Toxic	Toxic	Non-Toxic	Non-Toxic	inactive	inactive	–
